Data taken from article PMC8920403 (Drug Delivery, 2022).

Columns and labels:
[1] = system: corneal neovascularization (CNV); experiment: Alkali burn injury induced CNV in mice; type: in vivo, BALB/c mice; conditions: SRB-NLC 0.0125-0.05%, fluorescein staining
Method in brief: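 Male BALB/c mice (20–25 g) were anaesthetised with 1% sodium pentobarbital i.p. (80 mg/kg) plus 0.4% oxybuprocaine drops. 2 μL of 0.1 M NaOH on filter paper was applied to the right central cornea for 20 s, then rinsed with 20 mL saline. Groups of 16 received saline, test-compound lipid carrier (0.05, 0.025 or 0.0125%) or dexamethasone drops, 5 μL twice daily for 7 days. On day 7, corneas from three mice per group were fixed in 4% paraformaldehyde for 48 h, paraffin-processed, and 5 µm sagittal sections were H&E stained.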

[2] = system: experimental CNV; conditions: oral administration, dose-dependent; ref Seo et al., 2012; cited from earlier work
[3] = Ocular pharmacokinetics in rabbit eyes; type: in vivo, New Zealand White rabbits; conditions: after single topical administration; limit of quantitation 0.01 μg/mL
Method in brief: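 Forty-two male New Zealand White rabbits (2.0–2.5 kg) were split into lipid-carrier and suspension groups. Each received a single 50 μL instillation into the lower conjunctival sac of both eyes, with lids held closed for 15 s. At preset times, rabbits were killed with i.v. 4% phenobarbital sodium via the marginal ear vein. After a saline rinse of the ocular surface, aqueous humour was drawn at the limbus with a 26-G needle.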

[4] = system: neovascular corneal area; conditions: topical solution 0.05 mg/mL SRB and 0.07 mg/mL DMSO; ref Yildirim et al., 2020; cited from earlier work
[5] = system: endothelial cells; conditions: at a dose of 7.5 µg/mL (0.1–100 µg/mL studied); ref Thiele et al., 2013; cited from earlier work
[6] = system: VEGF-A; experiment: ELISA of VEGF-A in cornea of alkali burn CNV mice; type: in vivo, BALB/c mice; conditions: dexamethasone eye drops, days 3 and 7, P < 0.05
Method in brief: (§1)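 Alkali-burn CNV mice (0.1 M NaOH, 20 s) were given saline, test-compound lipid carrier or dexamethasone drops, 5 μL twice daily. On days 3 and 7, five mice per group were killed. Corneas were weighed, frozen at −80 °C, thawed at 4 °C for 0.5 h and minced. Tissue was extracted in 100 μL RIPA on ice for 1.5 h and spun at 12,000 rpm, 4 °C, 5 min. ELISA absorbance was read at 450 nm and normalised to BCA total protein. Mean ± SD; one-way ANOVA, with t test for pairs.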

[7] = system: PDGF-AB; experiment: ELISA of PDGF-AB in cornea of alkali burn CNV mice; type: in vivo, BALB/c mice; conditions: dexamethasone eye drops, days 3 and 7, P < 0.05
Method in brief: as §1

| Compound | Recovery of corneal epithelial defects after alkali burn injury [1] | Development of experimental CNV [2] | SRB levels in the aqueous humor (AH) [3] | Percentage of the neovascular corneal area vs DMSO alone [4] | Toxic effects on endothelial cells [5] | VEGF-A level in corneal tissue vs saline group [6] | PDGF-AB level in corneal tissue vs saline group [7] |
| --- | --- | --- | --- | --- | --- | --- | --- |
| CNC(=O)c1cc(Oc2ccc(NC(=O)Nc3ccc(Cl)c(C(F)(F)F)c3)cc2)ccn1 [SRB, Sorafenib] | could effectively promote the recovery of corneal epithelial defects | significantly reduced the development of experimental CNV | < 0.01 µg/mL | significantly lower | no toxic effects | – | – |
| Dexamethasone sodium phosphate | – | – | – | – | – | significantly lower | significantly lower |
